Values after ≈ are worked out from the molar mass of the structure shown. Active and inactive are the calls of the source. The rule behind the calls is not given here.

These results are taken from ChEMBL document CHEMBL5346861, “Designing quinoline-isoniazid hybrids as potent anti-tubercular agents inhibiting mycolic acid biosynthesis” (Eur J Med Chem, 2022).

Data set [1] concerns Mycobacterium tuberculosis. Kind of data set: Antimycobacterial activity against Mycobacterium tuberculosis H37Rv assessed as inhibition of bacterial growth. It counts as functional.
Data set [2] relates to Mycobacterium tuberculosis. The data set is described as follows: Antimycobacterial activity against Mycobacterium tuberculosis mc2 6230 assessed as inhibition of bacterial growth at 1 ug/ml measured after 7 days by broth dilution method. Type of data set: functional, organism-based. The settings on record: dose 1.0 µg/ml, time 7.0 day. For orientation: Dilution methods test growth across graded concentrations, often in twofold steps.

The subject of another data set is Mycobacterium marinum. Kind of data set: Antimycobacterial activity against Mycobacterium marinum M strain assessed as inhibition of bacterial growth measured after 6 days by broth dilution method. The settings on record: 144 h, time 6 day. It counts as functional. In outline: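 MIC99 by 2-fold serial broth dilution in 7H9 with 10% OADC and 0.025% tyloxapol. Inoculum 5.10⁶ CFU/mL. Incubated without agitation at 30 °C, scored for no turbidity change after 6 days. DMSO vehicle control.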

Data set [3] deals with Mycobacterium tuberculosis. Kind of data set: Inhibition of mycolic acid biosynthesis in Mycobacterium tuberculosis mc2 6230 assessed as decrease in alpha-mycolic acid incubated for 15 mins followed by 14C-labeled acetate addition measured after 7 hrs by TLC analysis. Type of data set: functional, organism-based. The settings on record: time 435.0 min.
Data set [4] concerns Mycobacterium tuberculosis. The data set is described as follows: Inhibition of mycolic acid biosynthesis in Mycobacterium tuberculosis mc2 6230 assessed as decrease in methoxy-mycolic acid incubated for 15 mins followed by 14C-labeled acetate addition measured after 7 hrs by TLC analysis. Type of data set: functional, organism-based. The settings on record: time 435.0 min.

The test system of data set [5] is Mycobacteroides abscessus. The data set is described as follows: Antimycobacterial activity against Mycobacterium abscessus CIP104536 smooth variant assessed as inhibition of bacterial growth measured after 4 days by broth dilution method. It counts as functional. The settings on record: CIP104536, 96 h, time 4 day. Summed up: (§1)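 MIC99 by CLSI broth 2-fold serial dilution in CaMHB. Inoculum 5.10⁶ CFU/mL. Incubated at 30 °C and read by turbidity after 4 days. DMSO vehicle control, INH reference.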

Data set [6] has as its system Mycobacterium tuberculosis. The data set is described as follows: Inhibition of mycolic acid biosynthesis in Mycobacterium tuberculosis mc2 6230 assessed as decrease in methoxy-mycolic acid at 1.25 ug/ml incubated for 15 mins followed by 14C-labeled acetate addition measured after 7 hrs by TLC analysis. Type of data set: functional, organism-based. To be noted: dose 1.25 µg/ml, time 435.0 min.

Data set [7] in a line: Cytotoxicity against human THP-1 cells assessed as reduction in cell viability measured after 24 hrs by resazurin staining based analysis. It counts as toxicity. In outline:
(§2)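 THP-1 monocytes differentiated with 20 ng/mL PMA for 48 hrs at 1×10^5 cells/well. Compounds added by serial dilution from 100 µg/mL for 24 or 72 hrs at 37 °C and 5% CO₂. Resazurin 10% for 4 hrs, fluorescence at ex 540/em 590 nm. Mean of three independent experiments in triplicate. INH and RFB reference drugs.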
In general terms: Alamar Blue is a resazurin reagent that responds to reducing activity.

Data set [8] deals with Mycobacteroides abscessus. Kind of data set: Antimycobacterial activity against Mycobacterium abscessus CIP104536 rough variant assessed as inhibition of bacterial growth measured after 4 days by broth dilution method. It counts as functional. The settings on record: CIP104536, 96 h, time 4 day. Summed up: as §1
Data set [9] has as its system Mycobacterium tuberculosis. Kind of data set: Antimycobacterial activity against Mycobacterium tuberculosis mc2 6230 assessed as reduction in log10 CFU at 1 time of MIC measured after 6 days by time-killing kinetics assay. It counts as functional, organism-based. To be noted: time 6.0 day. In outline: (§3)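 Exposed to 1x, 5x or 20x MIC at 37 °C for up to 6 days. Serial dilutions plated on 7H10/OADC/pantothenate and colonies counted after 3 weeks. Mean of four independent experiments in technical triplicate, with SD. DMSO negative control.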

For data set [10], the system named is Mycobacterium tuberculosis. The data set is described as follows: Antimycobacterial activity against Mycobacterium tuberculosis mc2 6230 assessed as reduction in log10 CFU at 20 times of MIC measured after 6 days by time-killing kinetics assay. To be noted: time 6 day. It counts as functional. Summed up:
as §3

Data set [11] concerns Mycobacterium tuberculosis. The data set is described as follows: Antimycobacterial activity against Mycobacterium tuberculosis mc2 6230 assessed as reduction in log10 CFU at 5 times of MIC measured after 3 days by time-killing kinetics assay. Type of data set: functional. To be noted: time 3 day. In outline: as §3
Data set [12] concerns Mycobacterium tuberculosis. The data set is described as follows: Antimycobacterial activity against Mycobacterium tuberculosis mc2 6230 assessed as inhibition of bacterial growth measured after 7 days by broth dilution method. It counts as functional. To be noted: mc2 6230, 168 h, time 7 day. In outline: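 Pantothenate auxotroph carrying empty pMV261. 2-fold serial dilutions, 37 °C, no agitation, 7 days. MIC99 is the lowest concentration with no turbidity change. DMSO vehicle control.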

The subject of data set [13] is Mycobacterium tuberculosis. The data set is described as follows: Inhibition of mycolic acid biosynthesis in Mycobacterium tuberculosis mc2 6230 assessed as decrease in keto-mycolic acid at 1.25 ug/ml incubated for 15 mins followed by 14C-labeled acetate addition measured after 7 hrs by TLC analysis. Type of data set: functional, organism-based. The settings on record: dose 1.25 µg/ml, time 435.0 min.

Data set [14] deals with Mycobacterium tuberculosis. Kind of data set: Inhibition of fatty acid methyl esters production in Mycobacterium tuberculosis mc2 6230 incubated for 15 mins followed by 14C-labeled acetate addition measured after 7 hrs by TLC analysis. The settings on record: time 435.0 min. It counts as functional.
Data set [15] in a line: Cytotoxicity against human THP-1 cells assessed as reduction in cell viability measured after 72 hrs by resazurin staining based analysis. Type of data set: toxicity. In outline:
as §2

Data set [16] concerns Mycobacterium tuberculosis. The data set is described as follows: Inhibition of mycolic acid biosynthesis in Mycobacterium tuberculosis mc2 6230 assessed as decrease in keto-mycolic acid incubated for 15 mins followed by 14C-labeled acetate addition measured after 7 hrs by TLC analysis. It counts as functional, organism-based. To be noted: time 435.0 min.
The test system of data set [17] is Mycobacterium tuberculosis. Kind of data set: Inhibition of mycolic acid biosynthesis in Mycobacterium tuberculosis mc2 6230 assessed as decrease in alpha-mycolic acid at 1.25 ug/ml incubated for 15 mins followed by 14C-labeled acetate addition measured after 7 hrs by TLC analysis. It counts as functional, organism-based. To be noted: dose 1.25 µg/ml, time 435.0 min.

The term MIC denotes the lowest concentration found to suppress growth. On to `CC(C)c1ccc(-c2nc(CN3CCN(c4ccnc5cc(Cl)ccc45)CC3)no2)cc1`, for which the MIC in [1] was determined as 1.11 µM.

As usually defined, the CC50 is the concentration that lowers cell viability or growth by half. `O=C(N/N=C/c1ccccc1-n1cc(CN2CCN(c3ccnc4cc(Cl)ccc34)CC2)nn1)c1ccncc1`: the outcome in data set [2] and in [9] was Active. For the same compound, the MIC was 50 µg/mL (≈ 90.6 µM) in the data set on Mycobacterium marinum, above 200 µg/mL in data set [5], above 200 µg/mL in data set [8] and 0.25 µg/mL (≈ 0.453 µM) in data set [12]. The inhibition entry in [3], in data set [4] and in [16] was “Dose-Dependent Effect” in each case. Also, the inhibition result in [6], in [13] and in data set [17] was “Active” each time. Also, in data set [7], the CC50 at 24 h turned out to be 13 µg/mL (≈ 23.5 µM). In addition, the figures for the Activity in [10] and in data set [11] were around 3 log10CFU/ml and 2 log10CFU/ml, respectively. The inhibition result in data set [14] is “inactive”. Further, in [15], the CC50 at 72 h came out at 18 µg/mL (≈ 32.6 µM).

Take `O=C(N/N=C/c1ccccc1)c1ccncc1` [N'-BENZYLIDENE ISONICOTINOHYDRAZIDE]: in data set [1], the MIC is 0.05 µg/mL.
